Experimental data from article PMC4317571 (Structure (London, England : 1993), 2015).
Values belong to the molecule of their own block, whether it stands above or below them. Where no end group is shown, it is not given here. Me2 = dimethyl on the lysine side-chain amine

Key:
GST 53BP1-TTD = assay: Biotinylated p53 peptide microarray binding of GST-tagged 53BP1 TTD; details: biotinylated p53 peptides; four replicate array binding experiments
How it was run: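 Biotinylated p53 C-terminal peptides (residues 366–390) printed on streptavidin-coated glass slides, then probed with GST-tagged 53BP1 TTD. Binding is shown as normalized mean intensity on a 0 (undetectable) to 1 (strong) scale from four replicate array experiments. Agreement between duplicate arrays was assessed by linear regression correlation.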

[1] = test system: p300/CBP at p53 target regions; assay: p300 ChIP-seq enrichment at p53 target regions; format: cell-based; details: meta-analysis of public ChIP-seq data, mouse ES cells
p53K382me2 in U2OS cells = assay: Immunoblot of immunoprecipitated p53: anti-p53K382me2 reactivity; format: cell-based, human
How it was run: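 Sub-confluent U2OS cells were grown in DMEM with 10% FBS and left untreated or given doxorubicin for 4 h. TSA (400 nM) was given for 1 h, in combined treatment added 3 h after doxorubicin. Cells were lysed in Tris pH 7.4/NaCl/Triton buffer with inhibitors. p53 was pulled down from 1 mg protein on DO-1 agarose overnight at 4 °C and eluted non-reducing at 70 °C. Blots were probed overnight at 4 °C with anti-K382me2 and a light-chain-specific secondary.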

[2] = test system: anti-p53K382me2 antibodies; assay: Dot-blot reactivity of anti-p53K382me2 antibody toward p53 peptides; format: binding, rabbit; details: relative to p53K381acK382me2 peptide, residues 377–386
53BP1 TTD, wild type = 53BP1 TTD, wild type (Homo sapiens, UniProt Q12888); assay: NMR binding to 53BP1 TTD; details: 15N-labeled TTD, peptide titrated in
53BP1 TTD, wild type, sequence (Q12888 1484-1603 limits assumed): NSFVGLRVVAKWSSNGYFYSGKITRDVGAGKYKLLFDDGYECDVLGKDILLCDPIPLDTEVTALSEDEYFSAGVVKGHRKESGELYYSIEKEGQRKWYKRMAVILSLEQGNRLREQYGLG

Molecule: COc1cccc2c1C(=O)c1c(O)c3c(c(O)c1C2=O)C[C@@](O)(C(=O)CO)C[C@@H]3O[C@H]1C[C@H](N)[C@H](O)[C@H](C)O1 [doxorubicin]
p300/CBP at p53 target regions (in words) [1]: enrichment of p300/CBP
p53K382me2 level in immunoprecipitated p53 (in words) (p53K382me2 in U2OS cells; doxorubicin 4 h (5 µg/mL in legend, 0.5 µg/mL in method)): increased substantially

Molecule: CC(/C=C/C(=O)NO)=C\[C@@H](C)C(=O)c1ccc(N(C)C)cc1 [TSA]
p53K382me2 level under basal conditions (in words) (p53K382me2 in U2OS cells; basal, with TSA 400 nM, 1 h): little p53K382me2 was present

Molecule: p53K382me2: p53 peptide dimethylated at K382 (residues 377–386; biotinylated 366–390 for microarray) (SSHLKSKKGQSTSRHKK(Me2)LMFKTEGP; also: biotin label, position not given here)
anti-p53K382me2 antibody reactivity, fold weaker than with p53K381acK382me2 peptide [2]: 16 fold
chemical shift changes in 1H,15N HSQC spectra of TTD (in words) (53BP1 TTD, wild type): most significant changes in the K382me2-binding cage

Other lines, results leading:

GST-TTD binding in peptide microarray (in words) (GST 53BP1-TTD): recognizes
Molecule: p53K382me2K386ac: biotinylated p53 CTD peptide with K382me2 and K386ac (SSHLKSKKGQSTSRHKK(Me2)LMFK(Ac)TEGP; also: biotin label, position not given here)

GST-TTD binding in peptide microarray (in words) (GST 53BP1-TTD): more weakly
Molecule: p53K372me2: p53 CTD peptide dimethylated at K372 (SSHLKSK(Me2)KGQSTSRHKKLMFKTEGP; also: biotin label, position not given here)

GST-TTD binding in peptide microarray (in words) (GST 53BP1-TTD): more weakly
Molecule: p53K370me2: p53 CTD peptide dimethylated at K370 (SSHLK(Me2)SKKGQSTSRHKKLMFKTEGP; also: biotin label, position not given here)
